The values below come from ChEMBL document CHEMBL4118021, “Studies of TAK1-centered polypharmacology with novel covalent TAK1 inhibitors” (Bioorg Med Chem, 2017).

The structures appear in SMILES notation. Activity calls are given as the source filed them. No cut-off for these calls is given here.

Data set [1] concerns BaF3. As to the kind of experiment: Antiproliferative activity against mouse BA/F3 cells after 72 hrs by CellTiter-Glo assay. The format is cell-based. The following applies: BaF3, 72 h. For orientation: In ATP-based viability assays light output follows the ATP content of the culture.
The target in data set [2] is T1, Mitogen-activated protein kinase kinase kinase 7 (Homo sapiens) (UniProt O43318).
T1 sequence (whole entry): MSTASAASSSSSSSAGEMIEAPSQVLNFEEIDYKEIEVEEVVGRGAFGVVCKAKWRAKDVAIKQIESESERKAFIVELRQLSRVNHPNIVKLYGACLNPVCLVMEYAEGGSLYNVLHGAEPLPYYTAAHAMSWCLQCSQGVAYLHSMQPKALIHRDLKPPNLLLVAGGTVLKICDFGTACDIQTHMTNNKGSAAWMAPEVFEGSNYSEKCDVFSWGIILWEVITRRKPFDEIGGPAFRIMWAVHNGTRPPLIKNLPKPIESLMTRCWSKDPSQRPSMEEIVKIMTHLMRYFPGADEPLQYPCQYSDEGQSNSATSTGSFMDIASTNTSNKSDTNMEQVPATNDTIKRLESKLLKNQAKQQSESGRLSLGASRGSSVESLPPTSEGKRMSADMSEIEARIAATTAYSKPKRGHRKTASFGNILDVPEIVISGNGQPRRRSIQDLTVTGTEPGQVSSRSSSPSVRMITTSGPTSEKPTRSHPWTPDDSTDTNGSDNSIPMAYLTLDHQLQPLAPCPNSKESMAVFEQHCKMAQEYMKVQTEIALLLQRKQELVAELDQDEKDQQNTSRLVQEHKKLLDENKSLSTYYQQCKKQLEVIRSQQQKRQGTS
As to the kind of experiment: Inhibition of TAK1 in RA patient-derived synovial fibroblasts assessed as inhibition of TNFalpha-induced cytokine secretion at 3 uM preincubated for 3 hrs followed by TNFalpha stimulation measured after 18 hrs by sandwich immunoassay. The method in brief: (§1)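 Primary RA synovial fibroblasts (donor RA2159) seeded 1000 cells/well and grown ~24 h at 37 °C, 5% CO2. Starved overnight in basal medium, then ~4 h in basal medium with 0.1% BSA. Two adjacent wells pooled per replicate, in biological duplicate. Supernatants diluted 1:3 and run on Luminex 27-plex/21-plex sandwich immunoassays for 48 analytes, with spiked-ligand and mock-supernatant background controls.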

Data set [3] deals with Receptor-type tyrosine-protein kinase FLT3 (Homo sapiens, UniProt P36888). As to the kind of experiment: Inhibition of FLT3 (unknown origin).
Data set [4] deals with BaF3. In words: Antiproliferative activity against mouse BA/F3 cells harboring NRAS G12D mutant after 72 hrs by CellTiter-Glo assay. The following applies: BaF3, 72 h. The format is functional, cell-based. Put shortly: (§2)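 Ba/F3 parental or RAS-transformed cells were seeded at 1000 viable cells/well, without or with IL-3 as the line states, at 37 °C and 5% CO2. After 4 h, nine four-fold serial dilutions were added in triplicate (final 0.5–30,000 nM, 0.3% DMSO). DMSO wells served as 100% viability.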

Data set [5] deals with T1, Mitogen-activated protein kinase kinase kinase 7 (Homo sapiens). In words: Inhibition of biotin-labeled N-(2-(2-(2-(2-(4-(4-((4-((2-Acrylamidophenyl)amino)-5-chloropyrimidin-2-yl)amino)phenyl)piperazin-1-yl)ethoxy)ethoxy)ethoxy)ethyl)-5-((3aS,4S,6aR)-2-oxohexahydro-1H-thieno[3,4-d]imidazol-4-yl)pentanamide probe binding to TAK1 in human NCI-H358 cells at 10 uM after 6 hrs by immunoblot based competitive pull down assay. It is filed as cell-based. The method in brief:
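H358 cells given 1 or 10 μM compound for 6 h, medium removed, cells rinsed twice with cold PBS and lysed in MPER buffer. Lysates incubated overnight at 4 °C with 1 μM biotinylated covalent probe, captured on streptavidin beads, and TAK1 recovery assessed by immunoblotting with anti-TAK1 antibody.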
(In general: A western blot detects proteins with antibodies after separation by electrophoresis.)

The nature of data set [6]: Antiproliferative activity against human URMC6 cells harboring wild type KRAS after 72 hrs by CellTiter-Glo assay. It is filed as functional, cell-based.
In data set [7] the test system is BaF3. As to the kind of experiment: Antiproliferative activity against mouse BA/F3 cells harboring KRAS G12D mutant after 72 hrs in presence of IL-3 by CellTiter-Glo assay. It is filed as functional, cell-based. The following applies: BaF3, 72 h.
Another data set has as its system SW-620. As to the kind of experiment: Antiproliferative activity against human SW620 cells harboring KRAS G12V mutant after 72 hrs by CellTiter-Glo assay. The format is functional, cell-based. As to conditions: SW-620, 72 h.
In the next data set the test system is PANC-1. As to the kind of experiment: Antiproliferative activity against human PANC1 cells harboring KRAS G12D mutant after 72 hrs by CellTiter-Glo assay. The format is functional, cell-based. The following applies: PANC-1, 72 h.
The target in data set [8] is T1, Mitogen-activated protein kinase kinase kinase 7 (Homo sapiens). As to the kind of experiment: Inhibition of TAK1 in RA patient-derived synovial fibroblasts assessed as inhibition of IL-1alpha-induced cytokine secretion at 3 uM preincubated for 3 hrs followed by IL-1alpha stimulation measured after 18 hrs by sandwich immunoassay. The method in brief:
as §1

The subject of the next data set is MOLM-14. As to the kind of experiment: Antiproliferative activity against human MOLM14 cells harboring FLT3-ITD mutant at […] to […] nM after 72 hrs by CellTiter-Glo assay. It is filed as functional, cell-based.
Data set [9] in a line: Increase in secretion of basic-FGF in TNFalpha activated RA patient-derived synovial fibroblasts at 0.6 to 3 uM preincubated for 3 hrs followed by TNFalpha stimulation measured after 18 hrs by sandwich immunoassay. As to conditions: human. Put shortly: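 Primary RA patient synovial fibroblasts (donor RA2159) were seeded at 1000 cells/well, grown about 24 h, then starved overnight and again about 4 h in basal medium with 0.1% BSA. Cells were pre-incubated 3 h with inhibitor (0.6 or 3 μM) or DMSO, then stimulated 18 h with 10 ng/mL TNFα. Paired wells were pooled, in biological duplicate. Pooled supernatants were diluted 1:3 and read on Luminex bead sandwich immunoassays, with mock-medium background and spiked-ligand controls.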

Data set [10] is described as follows: Antiproliferative activity against human SW156 cells harboring wild type KRAS after 72 hrs by CellTiter-Glo assay. It is filed as functional, cell-based.
Another data set concerns U-937. In words: Antiproliferative activity against human U937 cells at […] to […] nM after 72 hrs by CellTiter-Glo assay. It is filed as functional, cell-based.
Data set [11] concerns NCI-H23. In words: Antiproliferative activity against human NCI-H23 cells harboring KRAS G12C mutant after 72 hrs by CellTiter-Glo assay. The format is functional, cell-based. Put shortly:
(§3)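 NCI-H23 or NCI-H358 cells seeded at 2000 cells/well and grown 48 h before drug. Varying doses were added and cells incubated 72 h. Viability was read as CellTiter-Glo luminescence, and growth-inhibition IC50 was calculated from dose-response curves.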

The test system of data set [12] is BaF3. In words: Antiproliferative activity against mouse BA/F3 cells harboring KRAS G12D mutant after 72 hrs by CellTiter-Glo assay. As to conditions: BaF3, 72 h. The format is functional, cell-based.
The next data set relates to SK-CO-1. In words: Antiproliferative activity against human SKCO1 cells harboring KRAS G12V mutant after 72 hrs by CellTiter-Glo assay. It is filed as functional, cell-based. As to conditions: SK-CO-1, 72 h.
Data set [13] addresses T2, Mitogen-activated protein kinase kinase kinase 7 (Homo sapiens, UniProt O43318).
T2 sequence (O43318 whole entry): T1 sequence (whole entry)
In words: Inhibition of TAK1 (unknown origin) by LanthaScreen assay. For orientation: TR-FRET usually uses a lanthanide donor and a delayed reading to cut background.

A further data set has as its system HEL. In words: Antiproliferative activity against human HEL cells at […] to […] nM after 72 hrs by CellTiter-Glo assay. The format is functional, cell-based.
For data set [14], the system named is BaF3. In words: Antiproliferative activity against mouse BA/F3 cells harboring NRAS G12D mutant after 72 hrs in presence of IL-3 by CellTiter-Glo assay. The format is functional, cell-based. As to conditions: BaF3, 72 h. The method in brief:
as §2

The subject of another data set is ASPC1. In words: Antiproliferative activity against human AsPC1 cells harboring KRAS G12D mutant after 72 hrs by CellTiter-Glo assay. The format is functional, cell-based. The following applies: ASPC1, 72 h.
In a further data set the test system is NALM-6. In words: Antiproliferative activity against human NALM6 cells harboring NARS A146T mutant at […] to […] nM after 72 hrs by CellTiter-Glo assay. It is filed as functional, cell-based.
For data set [15], the target named is T1, Mitogen-activated protein kinase kinase kinase 7 (Homo sapiens). In words: Inhibition of TAK1 in RA patient-derived synovial fibroblasts assessed as inhibition of poly(I:C)-induced cytokine secretion at 3 uM preincubated for 3 hrs followed by poly(I:C) stimulation measured after 18 hrs by sandwich immunoassay. The method in brief: as §1
Data set [16] concerns NCI-H358. As to the kind of experiment: Antiproliferative activity against human NCI-H358 cells harboring KRAS G12C mutant after 72 hrs by CellTiter-Glo assay. It is filed as functional, cell-based. Put shortly: as §3
The test system of data set [17] is NCI-H358. As to the kind of experiment: Antiproliferative activity against human NCI-H358 cells harboring KRAS G12C mutant at. It is filed as functional, cell-based.
Data set [18] relates to NCI-H23. In words: Antiproliferative activity against human NCI-H23 cells harboring KRAS G12C mutant at. It is filed as functional, cell-based.

Receptor-type tyrosine-protein kinase FLT3, sequence (P36888 whole entry): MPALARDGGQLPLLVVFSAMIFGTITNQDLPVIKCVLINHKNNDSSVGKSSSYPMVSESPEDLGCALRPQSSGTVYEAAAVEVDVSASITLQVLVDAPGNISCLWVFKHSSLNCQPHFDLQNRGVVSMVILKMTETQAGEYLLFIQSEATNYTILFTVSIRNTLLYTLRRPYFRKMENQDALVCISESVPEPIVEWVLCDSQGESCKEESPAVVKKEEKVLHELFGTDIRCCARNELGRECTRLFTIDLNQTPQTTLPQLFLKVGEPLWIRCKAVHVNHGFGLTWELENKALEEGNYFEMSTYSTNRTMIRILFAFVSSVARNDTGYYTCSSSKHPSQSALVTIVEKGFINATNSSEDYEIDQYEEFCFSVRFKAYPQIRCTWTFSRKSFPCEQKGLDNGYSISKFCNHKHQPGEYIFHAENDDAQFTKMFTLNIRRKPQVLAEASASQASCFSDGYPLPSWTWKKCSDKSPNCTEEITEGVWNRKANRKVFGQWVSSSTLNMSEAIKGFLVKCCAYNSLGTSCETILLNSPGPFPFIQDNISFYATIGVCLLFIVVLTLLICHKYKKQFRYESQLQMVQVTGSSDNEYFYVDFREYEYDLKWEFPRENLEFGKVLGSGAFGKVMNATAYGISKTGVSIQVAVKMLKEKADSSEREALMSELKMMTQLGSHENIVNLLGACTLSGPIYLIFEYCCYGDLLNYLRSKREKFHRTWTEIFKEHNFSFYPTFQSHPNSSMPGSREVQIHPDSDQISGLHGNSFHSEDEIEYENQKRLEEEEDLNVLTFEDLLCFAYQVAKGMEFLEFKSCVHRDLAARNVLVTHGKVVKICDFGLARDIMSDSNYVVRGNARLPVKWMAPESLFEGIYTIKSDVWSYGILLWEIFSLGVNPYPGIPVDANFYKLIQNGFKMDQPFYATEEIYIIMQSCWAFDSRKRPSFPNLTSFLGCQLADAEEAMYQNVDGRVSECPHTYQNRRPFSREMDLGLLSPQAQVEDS

For `C=CC(=O)Nc1ccccc1Oc1nc(Nc2ccc(N3CCN(C)CC3)cc2)ncc1Cl`, the IC50 (in general, the concentration at which inhibition is half-maximal) stood at 274 nM in the data set on BaF3 [1]; 0.63 nM in data set [3]; 10 nM in the data set with BaF3 [4]; 524 nM in [6]; 93 nM with BaF3 [7]; 767 nM in the data set on SW-620. In addition, the half-inhibitory concentration (IC50) came out at 1260 nM in the data set on PANC-1; 2880 nM in [10]; 28 nM in the data set with BaF3 [12]; 294 nM with SK-CO-1; 5.1 nM in data set [13]; 61 nM in the data set with BaF3 [14]. In the data set on ASPC1, this compound registered an IC50 of 1850 nM. The inhibition entry in [2], in data set [5], in data set [8] and in data set [15] was “Active” in each case. The result in the data set with MOLM-14, in the data set on U-937, with NCI-H23 [11] and with NCI-H358 [16] was Active. Also, the Activity entry in [9] is on record as “Toxic”. Also, the outcome with HEL and in the data set on NALM-6 was inactive.
Turning to `N#CC[C@H](C1CCCC1)n1cc(-c2ncnc3[nH]ccc23)cn1`, the result in the data set with NCI-H358 [17] and in the data set with NCI-H23 [18] was Active.
